# Screens deposited in PubChem BioAssay by The Scripps Research Institute Molecular Screening Center.
# UHRF1 MBD2 ctr: blocks human UHRF1 binding to methylated DNA; Q96T88; UHRF1 binding to methylated oligo, TR-FRET; inhibition, % at 4.4 µM; 370,000 compounds, 0.75% hits; AID 687016; in the data active = inhibition above about 21%;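 note: UHRF1 SRA domain binding a hemimethylated CpG hairpin DNA probe; 0% = median of test compound wells and 100% = reference inhibitor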
# TDP2 inh: TDP2 (human) inhibition, absorbance primary screen; O95551; recombinant TDP2, T5PNP hydrolysis, p-nitrophenol absorbance 415 nm; inhibition, % at 12.8 µM; 370,000 compounds, 0.34% hits; AID 720702;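 active = inhibition above the mean of all tested compounds plus 3 SD, set per campaign, cut at about 25% in these data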;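 note: 0% = DMSO with enzyme and 100% = buffer with substrate but no TDP2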
# Target sequence (O95551 whole entry, looked up): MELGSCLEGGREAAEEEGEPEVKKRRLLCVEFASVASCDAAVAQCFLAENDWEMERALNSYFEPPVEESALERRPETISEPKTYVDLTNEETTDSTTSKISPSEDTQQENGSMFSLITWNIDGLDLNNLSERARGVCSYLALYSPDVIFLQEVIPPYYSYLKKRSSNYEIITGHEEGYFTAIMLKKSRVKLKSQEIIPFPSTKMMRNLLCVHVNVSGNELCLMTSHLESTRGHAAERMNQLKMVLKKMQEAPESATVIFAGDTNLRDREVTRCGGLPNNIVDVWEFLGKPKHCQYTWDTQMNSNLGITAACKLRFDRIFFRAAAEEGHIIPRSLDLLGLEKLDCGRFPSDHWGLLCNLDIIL
#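 Assay system: recombinant human TDP2 / Reagent: T5PNP substrate at 5 mM, a TopII-DNA adduct mimic / Measured by: epi absorbance from released p-nitrophenol / Evaluation: % inhibition relative to enzyme-containing and enzyme-free wells / Control set: enzyme-free and DMSO wells / Replicates: each compound tested once, singlicate / Schedule: enzyme reaction with compound for 2 h at 37 °C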
# LEDGF integ inh: blocks HIV-1 LEDGF/p75-dependent DNA integration. TR-FRET IN-LEDGF/p75 DNA integration, Eu/Cy5. inhibition, % at 3.7 µM. 370,000 compounds, 0.64% hits. AID 743269;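 active = inhibition above the screen-wide mean plus 3 SD, cut at about 13% in these data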;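 note: signal is the Cy5 over europium emission ratio at 671 and 618 nm; 0% = plate median of compound wells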
# HCV core dimer: HCV core protein dimerization inhibition. TR-FRET GST/Flag-core106 dimerization, 1536-well. inhibition, % at 5 µM. 300,000 compounds, 0.33% hits. AID 1899;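 active = inhibition above the mean of all tested compounds plus 3 SD, set per screening campaign, cut at about 45% in these data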
#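 assay system = GST-tagged and Flag-tagged HCV core protein residues 1-106 | controls = unlabelled core106 and no-GST-core106 wells | incubation = compound-protein-antibody incubation 4 h at 22.5 °C | probe or stimulus = Eu donor and XL665 acceptor anti-tag antibodies | read-out = % inhibition based on acceptor/donor emission ratio | signal = TR-FRET 671 and 617 nm emission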
# MBD2 DNA inh: blocks human MBD2 binding to methylated DNA; 370,000 compounds, 0.31% hits; AID 686964; TR-FRET, MBD2 binding to methylated oligonucleotide; inhibition, % at 4.4 µM; Q9UBB5; in the data active = inhibition above about 13%
# TDP2 confirm: human TDP2 inhibition, confirmation | shares compounds with TDP2 inh | 1,100 compounds, 22% hits | recombinant human TDP2, absorbance read-out | AID 743263 | inhibition, % at 12.8 µM; in the data active = inhibition above about 25%;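 note: 0% = vehicle with enzyme and 100% = no enzyme buffer only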
# Active calls of the source: *; nt = not tested or not shown; ! = not confirmed by another sample. Sampled rows, rich in hits. Any-hit rate of the full collection: about 1.8%.
SMILES,UHRF1 MBD2 ctr,TDP2 inh,LEDGF integ inh,HCV core dimer,MBD2 DNA inh,TDP2 confirm
COc1cccc(-n2c(=O)c3ccccc3n3c(=S)[nH]nc23)c1,1,69*,-2,9,-6,3
COc1ccc(C(=O)N/N=C(\c2ccccc2)c2ccccn2)cc1,0,0,0,0,-7,nt
Cc1oc(-c2ccc(Cl)cc2)nc1CS(=O)CC(=O)NCCN1CCCC1 (configuration not stated),0,-5,-3,-12,3,nt
COc1cc(/C=C/c2[nH]c(=O)[nH]c(=O)c2[N+](=O)[O-])cc([N+](=O)[O-])c1O,-5,31*,2,-2,-19,11
S=c1[nH]cc(-c2ccccc2)[nH]1,-1,-2,-7,-3,-5,nt
N#CC1=C(N)Oc2n[nH]c(-c3ccccc3)c2C1c1cccnc1 (configuration not stated),-7,-3,-2,0,-3,nt
CC(NC(=O)C(C)N1CCN(Cc2ccccc2)CC1)c1ccccc1 (configuration not stated),1,25*,1,-1,-5,-3
O=[N+]([O-])c1ccc(/C=N/N=C/c2ccc([N+](=O)[O-])o2)o1,-3,3,6,nt,-7,nt
COc1ccc(-n2c(SCc3nc4ccccc4[nH]3)nc3ccccc3c2=O)cc1,5,9,-2,nt,6,nt
COc1ccc2nc(/N=C/c3c(C)[nH]n(-c4ccc(C)cc4)c3=O)sc2c1,-10,31*,1,-1,-2,14
CC(c1nc2scc(-c3ccccc3)c2c(=O)[nH]1)N1CCN(CC(=O)NC2CC2)CC1 (configuration not stated),-4,32*,-2,nt,3,1
O=S1(=O)c2ccc(Br)cc2OC[C@@H](Cc2ccccc2)N1Cc1cn(Cc2ccc(Cl)cc2)nn1,3,4,0,nt,-6,nt
Cn1c(-c2ccccc2)cnc1NCc1ccccc1,0,29*,0,-8,3,-5
O=C1NN(c2ccc(Cl)c(Cl)c2)C(=O)/C1=C/c1ccc(-c2ccccc2C(=O)O)o1,7,0,1,nt,4,nt
COC(=O)c1cccc(-n2nnnc2SCC(=O)Nc2nc3c(s2)CCCC3)c1,2,48*,2,7,5,-2
CCOC(=O)c1c(C)oc2c1cc(NS(=O)(=O)c1ccc(C(=O)O)cc1)c1ccccc12,-2,34*,2,14,-6,16
CC(C)C[C@@H](CN)NC(=O)c1nc[nH]c1C(=O)N[C@@H](Cc1ccccc1)C(=O)CNC[C@H](C)NC(=O)c1nc[nH]c1C(=O)N[C@@H](C)C(=O)O,2,10,-3,nt,-2,nt
N#CC1=C(N)Oc2n[nH]c(-c3cccnc3)c2C1c1cc(F)ccc1F (configuration not stated),-5,52*,2,-5,2,-12
COc1ccc(N2CC(NS(=O)(=O)c3cccnc3)CC2=O)cc1 (configuration not stated),-4,-4,0,-1,-5,nt
COc1ccc(CNc2nc3nc(-c4ccccc4)cc(=O)n3[nH]2)cc1OC,3,33*,-2,0,6,7
Cc1ccc(-c2cc(-c3nnc(SCC(=O)Nc4ccc(OCc5ccccc5)cc4)n3N)[nH]n2)cc1,-1,3,-1,nt,1,nt
COc1ccc(Cn2c(N)c(C#N)c3nc4ccccc4nc32)cc1,0,37*,8,-4,-3,-1
N/C(=N\N=Cc1ccc2c(c1)OCO2)NN=Cc1ccc2c(c1)OCO2,2,44*,43*,nt,-5,-7
CCc1ccc(OCCOCCN2CCN(C)CC2)cc1,-1,32*,4,-3,-1,20
O=S(=O)(Nc1c(S(=O)(=O)c2ccccc2)c2nc3ccccc3nc2n1C1CCCCC1)c1ccccc1,8,89*,33*,34,2,84*
SMILES,UHRF1 MBD2 ctr,TDP2 inh,LEDGF integ inh,HCV core dimer,MBD2 DNA inh,TDP2 confirm
O=C(CN1C(=O)C2(OCCCO2)c2ccccc21)NCc1ccc2ccccc2c1,0,9,2,nt,-6,nt
Cc1[nH]c2ccccc2c1C(=O)C(=O)N(C)C1CCCCC1,1,7,0,6,-5,nt
COC(=O)[C@]12C[C@H](CC(=O)NCc3cccc(C(F)(F)F)c3)C(=O)N(Cc3cccc4ccccc34)C1=C[C@H](C1CCCC1)O[C@@H]2C,1,4,-1,nt,5,nt
Cc1ccccc1S(=O)Cc1ccc(C(=O)N2CCN(C(=O)c3ccco3)CC2)o1 (configuration not stated),1,39*,-1,7,1,-3
C#CCNC(=O)C[C@H]1C[C@@]2(C(=O)OC)C(=C[C@H](C(C)C)O[C@@H]2C2CC2)N(CCCCCCCC)C1=O,0,-5,-2,nt,0,nt
Oc1ccc(NC(=S)Nc2ccccc2)cc1,-5,25*!,1,0,-8,-4
O=C(COC(=O)CCN1C(=O)c2ccccc2C1=O)Nc1ccccc1[N+](=O)[O-],-1,-5,7,nt,1,nt
CCN(CC)C(=O)CC[C@@H]1CC[C@]2(CCCN(Cc3cccc4ccccc34)C2)O1,-4,2,4,nt,0,nt
CCN1CCN(CCOCCOc2ccccc2)CC1,-1,28*,0,-11,-3,11
COCCCn1c(SCC(=O)N2CCc3ccccc32)nnc1-c1ccco1,1,0,-1,0,0,nt
CN1C(=O)/C(=C/c2ccc(C(=O)Nc3ccc(O)cc3C(=O)O)cc2)SC1=S,-1,28*,1,17,-1,6
Cc1[nH]n(-c2ccccc2)c(=O)c1C=NCc1ccncc1,-6,27*,1,-3,-7,3
Cc1[nH]n(-c2ccc(Cl)cc2)c(=O)c1/C=N/c1nnc(-c2ccccc2)s1,-3,37*,2,-5,-6,20
O=[N+]([O-])c1ccc(Oc2ccc(-c3nnco3)cc2)c(Cl)c1,0,47*,4,4,-1,4
COc1ccccc1C(=O)COC(=O)c1ccccc1O,-4,-6,-3,4,4,nt
Cc1cc(C)c2c(N)c(C(=O)C(C)(C)C)sc2n1,9,3,1,-6,5,nt
CC(C)c1cccc(C(C)C)c1NC(=O)CNCC(O)c1ccccc1 (configuration not stated),-2,26*,3,-3,3,0
